Consider 1 compound from ChEMBL document CHEMBL2417498, “Design and synthesis of 6,7-methylenedioxy-4-substituted phenylquinolin-2(1H)-one derivatives as novel anticancer agents that induce apoptosis with cell cycle arrest at G2/M phase” (Bioorg Med Chem, 2013).

Test [1] relates to HL-60. Nature of the test: Cell cycle arrest in human HL60 cells assessed as accumulation at G2/M phase at 1 uM after 24 hrs by propidium iodide staining-based FACS analysis (reference value: 10.51%). Format: functional.
Test [2] concerns COLO 205. Nature of the test: Cytotoxicity against human COLO205 cells after 48 hrs by MTT assay. Format: functional, cell-based. The following applies: COLO 205, 48 h. The method in brief:
(§1)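 Log-phase tumour cells grown in RPMI-1640 with 10% FBS, penicillin/streptomycin and 1% L-glutamine at 37 °C, 5% CO2. Cells treated with vehicle or a range of concentrations for 48 h. Growth measured by MTT reduction, absorbance at 570 nm. IC50 is the concentration giving 50% proliferation inhibition, from 3 independent experiments.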
For orientation: Tetrazolium assays rely on reduction of a dye to a coloured formazan, in cell work by metabolically active cells.

Test [3] relates to HL-60. Nature of the test: Increase in cyclin B1 expression in human HL60 cells at 0.25 to 1 uM after 24 hrs by Western blot analysis. Format: functional, cell-based. The method in brief: (§2)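 HL-60 cells treated 24 h at the indicated concentrations, harvested, lysed (30 min on ice, 12,000 g spin), protein by Bradford; samples run on 10% SDS-PAGE, transferred to nitrocellulose, immunodetected by chemiluminescence.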
A general note: In western blotting, separated proteins are transferred to a membrane and probed.

Test [4] concerns MCF7. Nature of the test: Cytotoxicity against human MCF7 cells after 48 hrs by MTT assay. The following applies: MCF7, 48 h. Format: functional, cell-based. In a few lines:
as §1

The nature of test [5]: Cell cycle arrest in human H460 cells assessed as accumulation at sub G1 phase at 5 uM after 24 hrs by propidium iodide staining-based FACS analysis (reference value: 3.07%). In kind it is functional. The following applies: NCI-H460. In a few lines: (§3)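 H460 cells treated 24 h with 1.0, 2.5 or 5.0 µM; washed in PBS, fixed overnight in 70% ice-cold ethanol at −20 °C, stained 30 min in the dark with 0.1% Triton X-100, 0.2 mg/mL RNase and 20 µg/mL propidium iodide; DNA content by flow cytometry, phase distribution from histogram modelling.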
For orientation: In flow cytometry, cells or beads pass a laser one at a time.

Test [6] relates to NCI-H460. Nature of the test: Induction of apoptosis in human H460 cells assessed as chromatin condensation at 1 to 5 uM after 24 hrs by Hoechst 33258 staining-based microscopy. In kind it is functional, cell-based. In a few lines:
(§4)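 H460 plated at 5×10⁴ cells/well and incubated 24 h with 1.0, 2.5 or 5.0 µM; stained with 5 µg/mL Hoechst 33258 for 10 min, washed twice in PBS, fixed in 4% paraformaldehyde 10 min at 25 °C; nuclei scored for chromatin condensation, fragmentation and apoptotic bodies by fluorescence microscopy; 0.1% DMSO control.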

Test [7] has as its system HL-60. Nature of the test: Decrease in cyclin B1 expression in human HL60 cells at 0.25 to 1 uM after 24 hrs by Western blot analysis. In kind it is functional, cell-based. In a few lines:
as §2

The test system of test [8] is NCI-H460. Nature of the test: Induction of apoptosis in human H460 cells assessed as caspase3 cleavage at 1 to 5 uM by Western blot analysis. In kind it is functional, cell-based. In a few lines: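 H460 cells exposed 24 h at the indicated concentrations; lysates cleared at 12,000 g, protein quantified by Bradford, resolved on 10% SDS-polyacrylamide gels, blotted to nitrocellulose and detected by chemiluminescence.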

Test [9] deals with HL-60. Nature of the test: Decrease in CDK1 expression in human HL60 cells after 24 hrs by Western blot analysis. Format: functional, cell-based. The method in brief:
as §2

A short description of test [10]: Cell cycle arrest in human H460 cells assessed as accumulation at G2/M phase at 1 uM after 24 hrs by propidium iodide staining-based FACS analysis (reference value: 10.73%). Format: functional. The following applies: NCI-H460. In a few lines: as §3
Test [11] is described as follows: Cell cycle arrest in human H460 cells assessed as accumulation at S phase at 1 uM after 24 hrs by propidium iodide staining-based FACS analysis (reference value: 43.08%). In kind it is functional. As to conditions: NCI-H460. The method in brief:
as §3

The test system of test [12] is HL-60. Nature of the test: Cell cycle arrest in human HL60 cells assessed as accumulation at sub G1 phase at 0.5 uM after 24 hrs by propidium iodide staining-based FACS analysis (reference value: 0.35%). Format: functional.
The nature of test [13]: Cell cycle arrest in human H460 cells assessed as accumulation at sub G1 phase at 2.5 uM after 24 hrs by propidium iodide staining-based FACS analysis (reference value: 3.07%). Format: functional. As to conditions: NCI-H460. In a few lines:
as §3

A short description of test [14]: Cell cycle arrest in human H460 cells assessed as accumulation at G2/M phase at 2.5 uM after 24 hrs by propidium iodide staining-based FACS analysis (reference value: 10.73%). As to conditions: NCI-H460. In kind it is functional. In a few lines:
as §3

Test [15] can be described thus: Cytotoxicity against human 2774 cells after 48 hrs by MTT assay. Format: functional, cell-based.
Test [16] deals with NCI-H460. Nature of the test: Induction of apoptosis in human H460 cells assessed as appearance of nuclear fragmentation at 1 to 5 uM after 24 hrs by Hoechst 33258 staining-based microscopy. In kind it is functional, cell-based. In a few lines:
as §4

A short description of test [17]: Cell cycle arrest in human H460 cells assessed as accumulation at S phase at 5 uM after 24 hrs by propidium iodide staining-based FACS analysis (reference value: 43.08%). Format: functional. As to conditions: NCI-H460. In a few lines:
as §3

The subject of test [18] is Detroit 551. Nature of the test: Cytotoxicity against human Detroit 551 cells after 48 hrs by MTT assay. Format: cell-based. The following applies: Detroit 551, 48 h. In a few lines: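 Detroit 551 normal skin cells and Hep 3B hepatoma cells grown in DMEM with 10% FBS, penicillin/streptomycin and 1% L-glutamine at 37 °C, 5% CO2. Log-phase cells treated with vehicle or a range of concentrations for 48 h. MTT reduction read at 570 nm. IC50 (50% proliferation inhibition) taken from 3 independent experiments.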

The source made the active and inactive calls. The calls are words filed in the database; no cut-off is given here.

With `COc1ccc(-c2cc(=O)[nH]c3cc4c(cc23)OCO4)c(OC)c1`, the Activity in test [1] is 40.54%; in test [5], 11.2%; in [9], “Dose-dependent effect”; in test [10] it was 54.4%; in test [11], 44.1%; in test [12] it was 27.86%. Further, the Activity in test [13] amounted to 11.7%; in test [14] it was 71.6%; in test [17], 22.4%. Besides, the IC50 in test [2] is 7.4 µM; in test [4] it was 6 µM; in test [15] it was 0.4 µM; in test [18], above 25 µM. Moreover, the outcome in [3], in test [6], in [7], in [8] and in test [16] was Active.

In general, IC50 refers to the midpoint of a concentration-inhibition curve.
